From ChEMBL document CHEMBL1153285, “Synthesis and SAR of piperazinyl-N-phenylbenzamides as inhibitors of hepatitis C virus RNA replication in cell culture” (Bioorg Med Chem Lett, 2009) come the findings set out here.

Structures are written as SMILES. The source made the active and inactive calls. The rule behind the calls is not given here.

As usually defined, the EC50 is the concentration that produces a half-maximal response.

The test system of one assay is Hepatitis C virus. The assay can be described thus: Antiviral activity against HCV infected in human HUH7 cells assessed as inhibition of viral subgenomic RNA replication in presence of 10% fetal calf serum. As to conditions: Huh-7. Type of assay: functional, organism-based, Hepacivirus hominis. The essentials:
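Replication of subgenomic HCV RNA was measured in HUH-7 replicon cells using a modified Bartenschlager procedure. Results are reported as EC50 in µM.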
In the case of `CC(C)(C)OC(=O)N1CCN(c2ccc(C(=O)Nc3ccc(/C=C/c4ccc(O)cc4)cc3)cc2)CC1`, the EC50 was 140 nM. Turning to `O=C(Nc1ccc(O)cc1)c1ccc(N2CCN(C(=O)Oc3ccccc3)CC2)cc1`, the EC50 worked out at 4100 nM. `CC(C)(C)OC(=O)N1CCN(c2ccc(C(=O)Nc3cccc(Br)c3)cc2)CC1`: the EC50 worked out at 580 nM.

Consider `CC(C)(C)OC(=O)N1CCN(c2ccc(C(=O)N[C@H]3CC[C@H](O)CC3)cc2)CC1`, for which the EC50 was over 10000 nM. With `CC(C)(C)C(=O)N1CCN(c2ccc(C(=O)Nc3ccc(O)cc3)cc2)CC1`, the EC50 stood at 780 nM. Take `CC(C)(C)NC(=O)N1CCN(c2ccc(C(=O)Nc3ccc(O)cc3)cc2)CC1`: the EC50 came to 470 nM.

Consider `CC(C)(C)OC(=O)N1CCN(c2ccc(C(=O)Nc3ccc(C#N)cc3)cc2)CC1`, for which the concentration giving a half-maximal response (EC50) is 5600 nM. On the same count and under the same terms, the figure for `CCOC(=O)N1CCN(c2ccc(C(=O)Nc3ccc(O)cc3)cc2)CC1` is 9600 nM. Same read-out and setting: for `CC(=O)Nc1ccc(NC(=O)c2ccc(N3CCN(C(=O)OC(C)(C)C)CC3)cc2)cc1` the value was over 10000 nM; for `CC(C)(C)OC(=O)N1CCN(c2ccc(C(=O)Nc3ccccc3)cc2)CC1`, over 10000 nM; for `CC(C)(C)OC(=O)N1CCN(c2ccc(C(=O)Nc3ccc(O)cc3)cc2)CC1`, 160 nM. Still for that read-out and setting: the figure for `CC(C)(C)OC(=O)C1CCN(c2ccc(C(=O)Nc3ccc(O)cc3)cc2)CC1` is 1600 nM; for `CC(C)(C)OC(=O)N1CCN(c2ccc(C(=O)Nc3cc[n+]([O-])cc3)cc2)CC1` it is over 10000 nM.

As to `O=C(Nc1ccc(O)cc1)c1ccc(N2CCN(C(=O)OCc3ccccc3)CC2)cc1`, the EC50 is 550 nM.

Consider `CC(C)(C)OC(=O)N1CCC(c2ccc(C(=O)Nc3ccc(O)cc3)cc2)CC1`, for which the EC50 amounted to 1700 nM. For the molecule `O=C(Nc1ccc(O)cc1)c1ccc(N2CCN(C(=O)Nc3ccccc3)CC2)cc1`, the EC50 was found to be 19600 nM. Still for that read-out and setting: the figure for `CC(C)(C)OC(=O)N1CCN(c2ccc(C(=O)Nc3ccc(C(=O)c4ccccc4)cc3)cc2)CC1` is 690 nM; for `O=C(Nc1ccc(O)cc1)c1ccc(N2CCN(C(=O)NCc3ccccc3)CC2)cc1` it is 2700 nM. Take `CN(CCNC(=O)OC(C)(C)C)c1ccc(C(=O)Nc2ccc(O)cc2)cc1`: the EC50 was over 10000 nM. Same read-out and setting: the figure for `CN(C)c1ccc(NC(=O)c2ccc(N3CCN(C(=O)OC(C)(C)C)CC3)cc2)cc1` is over 10000 nM; for `CN(C(=O)c1ccc(N2CCN(C(=O)OC(C)(C)C)CC2)cc1)c1ccc(O)cc1` it is over 10000 nM.

Turning to `CC(C)(C)OC(=O)N1CCN(c2cccc(C(=O)Nc3ccc(O)cc3)c2)CC1`, the EC50 is over 10000 nM. Same read-out and setting: for `CC(C)(C)OC(=O)N1CCN(c2ccc(C(=O)Nc3ccc(F)cc3)cc2)CC1` the value was over 10000 nM.

In a further assay the test system is Hepacivirus hominis. The assay can be described thus: Inhibition of ATPase activity of HCV NS3/4A protease up to 10 uM.
Settings: not given
Summed up:
(§1)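 Cell-free assays used purified protein, either the full-length NS3-4A complex or the separate protease and helicase domains. Compound was tested at concentrations up to 10 µM.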
Regarding `CC(C)(C)OC(=O)N1CCN(c2ccc(C(=O)Nc3ccc(O)cc3)cc2)CC1`, the outcome was inactive.

The subject of another assay is Hepacivirus hominis. Kind of assay: Inhibition of HCV NS5B deltaC55 polymerase.
Settings: not given
The essentials:
(§2)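 Cell-free polymerase assays used purified NS5B in its ΔC55 and ΔC21 truncated forms.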
For the molecule `CC(C)(C)OC(=O)N1CCN(c2ccc(C(=O)Nc3ccc(O)cc3)cc2)CC1`, the result was inactive.

In a further assay the test system is Hepacivirus hominis. The assay can be described thus: Inhibition of HCV NS5B deltaC21 polymerase.
Settings: not given
The essentials:
as §2
On to `CC(C)(C)OC(=O)N1CCN(c2ccc(C(=O)Nc3ccc(O)cc3)cc2)CC1`, for which the outcome was inactive.

The next assay concerns Hepacivirus hominis. Kind of assay: Inhibition of helicase activity of HCV NS3/4A protease up to 10 uM.
Settings: not given
Summed up:
as §1
Regarding `CC(C)(C)OC(=O)N1CCN(c2ccc(C(=O)Nc3ccc(O)cc3)cc2)CC1`, the result was inactive.
